FXIIa inh 1536 – human FXIIa protease inhibitors, primary screen, biochemical, 1536-well. Coagulation factor XII (Homo sapiens), P00748. inhibition, % at 5 µM. purified FXIIa, Boc-QGR-AMC fluorogenic substrate, 2 h. 220,000 tested, 0.3% active; in the data active means inhibition above about 40%;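 further: 0% = enzyme with no compound and 100% = blank without enzyme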
FXIa inh 1536 – human FXIa protease inhibitors, primary screen, biochemical, 1536-well; Coagulation factor XI (Homo sapiens), P03951; purified FXIa, Boc-Glu-Ala-Arg-AMC fluorogenic substrate; inhibition, % at 5 µM; 220,000 tested, 0.14% active;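 active means inhibition of at least 40%; inactive means inhibition below 40%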;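 further: fluorescence of freed AMC excited at 355 nm; 0% = enzyme without compound and 100% = no enzyme blank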
Thrombin inh – human alpha-thrombin inhibitors, primary screen, counter-screen for coagulation protease inhibitor project, biochemical, 1536-well, fluorogenic AMC substrate. Prothrombin (Homo sapiens), P00734. Boc-VPR-AMC fluorogenic substrate cleavage. inhibition, % at 5 µM. 220,000 tested, 0.26% active;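 active means inhibition at or above 40%; inactive means inhibition below 40%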;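 further: 0% = enzyme with no compound and 100% = wells without enzyme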
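System – human alpha-thrombin · Medium – pH 7.5 Tris (50 mM) with NaCl 150 mM, Tween 20 0.05% · Compound – single-point dosing at 5 µM, 0.2% DMSO · Incubation – enzyme reaction carried out at room temperature · Technique – fluorescence of released AMC, ex 355 nm, em 460 nm · Read-out basis – % inhibition of thrombin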
STAT3 act – IL-6 driven STAT3 reporter potentiators, primary screen, U3A cells, luciferase, luminescence, MLSCN library. 190,000 tested, 0.91% active. IL-6 STAT3-luciferase reporter; 100% = signal with IL-6 EC80 alone. activation (% of control), % at 5.6 µM;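 active means activation above the screen-wide mean of compound activation plus 3 SD, cut at about 130% in these data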;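 further: 0% = background luminescence of wells with medium and substrate only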
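Assay system – human STAT1-deficient U3A cells with stable STAT3-luciferase reporter · Also added – IL-6 (33 ng/mL) · Schedule – compound 1 h, then IL-6 6 h at 37 °C · Technique – reporter luminescence signal · Evaluation – % activation versus median of IL-6-stimulated wells · Benchmarks – IL-6-only wells as 100% reference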
hK5 inh – human KLK5 protease inhibitors, primary screen, biochemical, 1536-well | Kallikrein-5 (Homo sapiens), Q9Y337 | recombinant hK5, fluorogenic AMC substrate cleavage | inhibition, % at 5 µM | 210,000 tested, 0.59% active | AID 873, 2007;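 active means inhibition of 40% or more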;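 further: 0% = enzyme controls without compound and 100% = no-enzyme blanks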
AHR activator – AHR activators, primary screen, cell-based, luminescence, luciferase reporter, human | Aryl hydrocarbon receptor (Homo sapiens), P35869 | AHR-responsive luciferase reporter cells | activation, % at 5 µM | 320,000 tested, 2.5% active | AID 2796, 2010; in the data active means activation above about 47%;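 further: 0% = vehicle wells and 100% = reference agonist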
Target sequence (P35869 whole entry, looked up): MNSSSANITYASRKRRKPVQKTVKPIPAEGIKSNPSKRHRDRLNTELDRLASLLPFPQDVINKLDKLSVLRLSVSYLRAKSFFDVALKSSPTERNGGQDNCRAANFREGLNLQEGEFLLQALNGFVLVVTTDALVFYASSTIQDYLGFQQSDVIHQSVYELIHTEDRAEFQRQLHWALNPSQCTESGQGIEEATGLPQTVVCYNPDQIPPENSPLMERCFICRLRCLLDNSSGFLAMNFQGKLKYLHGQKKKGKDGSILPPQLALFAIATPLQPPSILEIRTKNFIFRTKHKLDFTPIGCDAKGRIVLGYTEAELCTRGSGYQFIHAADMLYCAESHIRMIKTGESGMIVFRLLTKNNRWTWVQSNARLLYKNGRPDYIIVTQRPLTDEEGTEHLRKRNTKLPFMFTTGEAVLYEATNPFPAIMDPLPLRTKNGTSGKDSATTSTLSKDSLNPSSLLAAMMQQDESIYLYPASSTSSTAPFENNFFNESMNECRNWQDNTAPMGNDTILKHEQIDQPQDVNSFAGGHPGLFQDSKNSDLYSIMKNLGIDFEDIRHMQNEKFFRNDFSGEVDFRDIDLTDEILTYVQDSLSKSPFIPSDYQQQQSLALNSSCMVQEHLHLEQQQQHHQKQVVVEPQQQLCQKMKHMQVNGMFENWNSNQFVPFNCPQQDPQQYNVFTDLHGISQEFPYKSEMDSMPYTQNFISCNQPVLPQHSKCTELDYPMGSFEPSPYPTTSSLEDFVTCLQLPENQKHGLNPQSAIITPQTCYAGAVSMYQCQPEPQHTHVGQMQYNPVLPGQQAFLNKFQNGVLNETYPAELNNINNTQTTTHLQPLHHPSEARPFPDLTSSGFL
Starred values were filed as active, the others as inactive; · = no result shown. Sampled rows, rich in hits. Any-hit rate of the full collection: about 3.5%.

SMILES | FXIIa inh 1536 | FXIa inh 1536 | Thrombin inh | STAT3 act | hK5 inh | AHR activator
O=C(O)c1cccc(N2CCCC2)c1 | -9 | -8 | -1 | 102 | 128* | 1
O=C1NC2(NN1c1ccccc1)C1CC3CC(C1)CC2C3 (stereo unspecified) | 28 | 19 | 0 | 98 | -19 | 2
O=C1OC(Nc2ncccn2)c2ccccc21 (stereo unspecified) | 106* | 8 | 14 | 97 | 42* | -1
Cn1nc(C(F)(F)F)c(-c2ccccc2)c1NC(=O)CCC(=O)O | 30 | 27 | 31 | · | 43* | -2
Cc1c(Cl)c([N+](=O)[O-])nn1Cc1ccc(C(=O)N/N=C\c2cccc(Br)c2)o1 | -1 | -5 | -2 | 106 | -4 | 55*
FC(F)(F)c1ccccc1NC(=S)N/N=C1\CC2CC=CC12 (stereo unspecified) | 8 | 0 | 0 | 100 | 12 | ·
CCN(CC)C(=O)c1cc([N+](=O)[O-])cc2c1-c1ccc([N+](=O)[O-])cc1C2=C(C#N)C#N | 9 | 1 | 5 | · | -2 | 1
C=CCOc1ccc(/C(O)=C2/C(=O)C(=O)N(CCCn3ccnc3)C2c2cccs2)cc1 (stereo unspecified) | 18 | 6 | 14 | 99 | 37 | 0
CCCCC(=O)Nc1cc(OCC)c(NC(=S)NC)cc1OCC | 14 | -4 | 0 | 98 | -16 | 71*
O=C(CSc1nc(-c2ccc(F)cc2)cs1)Nc1ccccn1 | 9 | 6 | 0 | 98 | -4 | -2
COc1cc(NC(=O)c2onc(C)c2Cl)c(OC)cc1Cl | 1 | -6 | 1 | 119 | -1 | 60*
COc1ccc(Cl)c2c1[nH]c1nc(SCc3cccnc3)nnc12 | 1 | -4 | -4 | 94 | 4 | 32
Cc1ccc(Nc2nc(Cl)nc(N(C)C#N)n2)cc1 | 4 | 0 | 0 | 132 | 1 | 55*
COCCn1c(SCC(=O)Nc2ccccc2F)nc2c([nH]c3ccccc32)c1=O | · | · | · | · | · | 61*
Cn1c(NNC(=O)C(c2ccccc2)c2ccccc2)cc(=O)n(C)c1=O | 8 | 0 | -4 | 91 | 5 | -1
CC(C)n1nc(Cc2cccc3ccccc23)c(C#N)c1N | · | · | · | · | · | 62*
CC(=O)NC1=NN(C(C)=O)C2(S1)C(=O)N(CC(C)C)c1ccc(C)cc12 (stereo unspecified) | 4 | -1 | -5 | · | 1 | -2
O=C(Nc1ccccc1)Nc1csc2ccccc12 | 12 | 1 | -2 | · | 3 | 61*
COc1ccccc1NC(=O)c1cc(S(=O)(=O)N2CCCC2)cn1C | · | · | · | · | · | 4
CC1CCCC(C)N1C(=O)COC(=O)c1cncc(Br)c1 (stereo unspecified) | · | · | · | · | · | 0
COc1cccc(-c2nn(C)c3sc(C(=O)NCc4ccc5c(c4)OCO5)cc23)c1 | 15 | 5 | 0 | 97 | -4 | 50*
COc1ccc2c(c1)CCc1c-2nc2ccccc2c1N1CCOCC1 | 6 | 2 | 4 | · | 1 | 29
CC(C)N(C)Cc1nnnn1CC(=O)N(C)Cc1ccc(F)cc1 | · | · | · | · | · | 49*
N#C/C(=C\c1ccc(-c2ccccc2[N+](=O)[O-])o1)C(=O)Nc1nc(-c2cccs2)cs1 | 10 | 3 | -8 | 96 | -5 | 59*
O=C(O)c1ccccc1N/N=C/c1cc(Br)cc(Br)c1O | 8 | 6 | 2 | · | 2 | 49*
SMILES | FXIIa inh 1536 | FXIa inh 1536 | Thrombin inh | STAT3 act | hK5 inh | AHR activator
CCCCCc1ccc(OCCCC[n+]2ccc(C)cc2)c(CCCCC)c1 | 11 | 3 | 9 | 68 | 40* | -1
COc1ccc(/C=C/C(=O)OCC(=O)Nc2ccc(N3CCOCC3)cc2)cc1OC | 4 | -10 | -5 | · | 38 | 3
CCN(CC(=O)NCCc1ccc(S(N)(=O)=O)cc1)Cc1ccccc1 | · | · | · | · | · | -8
COc1ccccc1OCc1nc2ccccc2n1C | · | · | · | · | · | 25
COc1ccc2nc(SCC(=O)NC3CCCC3)c(C)cc2c1 | · | · | · | · | · | 4
O=C(Nc1sc2c(c1C(=O)NCC1CCCO1)CCCC2)c1cccs1 (stereo unspecified) | 19 | 6 | 21 | 89 | 54* | 3
O=C(CSc1ccc2nnc(-c3ccccn3)n2n1)Nc1ccc2c(c1)OCO2 | 9 | 2 | -2 | 93 | -24 | 53*
Cc1[nH]ccc2c1[nH]c1cc(=O)ccc12 | -5 | -5 | -8 | · | -6 | 71*
COc1ccc(OC)c(CNc2ccc3c(c2)nc(C)n3C)c1 | · | · | · | · | · | 22
CCOC(=O)c1cccc(NC(=O)CCS(=O)(=O)c2ccc(Br)s2)c1 | 7 | -6 | 6 | 96 | 21 | 2
C=CCN(CC(O)c1cccc([N+](=O)[O-])c1)C(C)CCc1ccccc1 (stereo unspecified) | -1 | -2 | -18 | · | -3 | 3
N/C(Cc1nc2ccccc2s1)=N\O | 6 | 5 | -3 | · | -7 | 16
CCN(CC)C(=O)c1cc2c(=O)n3ccccc3nc2s1 | -8 | -7 | -10 | 134* | -48 | 10
Oc1ccc(Oc2ccc3c(C(F)(F)F)cc(C(F)(F)F)nc3n2)cc1 | 0 | -5 | 4 | 85 | 132* | 1
CSCCC(NC(=O)/C(=C\c1ccc(Cl)cc1)NC(=O)c1ccccc1)C(=O)O (stereo unspecified) | -1 | -5 | -1 | 103 | -11 | -2
CCn1c(=O)c([N+](=O)[O-])c(NCCc2ccccc2)c2ccccc21 | 5 | 1 | -4 | 80 | -1 | -3
O=C(O)CCCNc1c(C(=O)Nc2ccc(Cl)cc2)cc([N+](=O)[O-])cc1[N+](=O)[O-] | 9 | 1 | 4 | 109 | 2 | 56*
COc1ccc(/C=N/NC(=O)c2ccoc2C)cc1CN1CCN(c2ccc(F)cc2)CC1 | · | · | · | · | · | 73*
Cc1csc(NC(=O)Cc2c[nH]c3ccccc23)n1 | 40* | -8 | -4 | 131 | 12 | 15
COc1ccc(N/C=C(\C#N)c2nc3ccccc3n2C)c(OC)c1 | 21 | 9 | 9 | 80 | -67 | 109*
NC(=O)CSc1nc2ccc([N+](=O)[O-])cc2[nH]1 | 8 | 1 | 3 | 97 | -12 | 7
CS(=O)(=O)N(Cc1ccc(C(=O)NC2CCCCC2O)cc1)c1ccccc1 (stereo unspecified) | 14 | 4 | 5 | 97 | -9 | -1
CNC(=O)/C(C#N)=C1\SC(Cc2ccc(F)cc2)C(=O)N1c1ccccc1C (stereo unspecified) | 8 | -3 | 0 | · | 3 | 0
COC(=O)CCCC(=O)N1CCC(CCC(=O)NCc2ccc(F)cc2)CC1 | · | · | · | · | · | -2
Cc1ccc(S(=O)(=O)NC(C)(C)CN2CCC(Cc3ccccc3)CC2)cc1 | -4 | -5 | -2 | · | -3 | 3

Screening results deposited in PubChem by several laboratories.
